According to the RNAGym collection of RNA variant scans (doi:10.1038/s41586-018-0170-7):

B1: tRNA (parent)
chain: GUUCCGUUGGCGUAAUGGUAACGCGUCUCCCUCCUAAGGAGAAGACUGCGGGUUCGAGUCCCGUACGGAACG

Variants of: B1
Experiment: yeast fitness, log relative to wild type (ln ratio); higher = fitter; tRNA-Arg(CCU), competitive growth, 37 C, 1 M NaCl
Summary of the method: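 Fitness is the natural log of each genotype's generations divided by the wild type's. Generations were derived as OD-scaled log2 output/input frequency from 125 bp paired-end Illumina counts, weighting replicates by inverse variance. Pools of the tRNA-Arg(CCU) variant library, on a HIS3 centromeric plasmid in BY4742 lacking the chromosomal gene, grew ~6.5 generations (~26.5 h) in SC-HIS 1M NaCl at 37 °C after 4 generations in SC-HIS at 30 °C.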

Variant | yeast fitness (ln)
G1A U2C G6U A43C C46U C66A A70G C71U | -0.0283
G1A U2G G6A C27U A43C A69G A70G | -0.341
G6U A43C C46U A70U C71U | -0.225
G6U A43C C66U A70G | -0.273
G1A G6A C46U C66U A69G A70U | -0.0453
U2C G6A A43C C66A A70U | -0.0851
U2C C46U A69G A70U | -0.0822
G6U C27U A70U | -0.208
U2C G6U A43C C46U C66A | -0.0972
G1A U2G G6A C27U A43C C46U A70G C71U | -0.405
G1A U2C G6U C27U C46U C66A A69G A70G C71U | -0.0613
U2G C27U A43C C66A A69G A70U C71U | -0.477
U2G G6U A69G | -0.176
U2C G6A C66A A70U C71U | -0.0758
U2G G6A A43C A69G C71U | -0.364
G1A U2C C27U A69G A70U C71U | -0.351
G6U C27U C46U C66A A70U | -0.084
U2G G6U C46U C66U A70G C71U | -0.152
U2G G6U A43C C46U A69G A70U | -0.194
G1A G6A C27U C46U C66U A70U | -0.198
G1A U2C G6A A43C C46U C66U A70U C71U | -0.402
U2G G6A C27U A43C C46U C66U A70G C71U | -0.194
G1A C27U A43C C46U C66A A70G C71U | -0.211
G1A G6A C46U A70U C71U | -0.0983

Variant | yeast fitness (ln)
U2G C27U C66A A70G | -0.128
G1A C27U C66A A70U C71U | -0.243
G1A C27U A43C C46U C66A A69G A70G C71U | -0.305
G6U C27U C66U A69G A70G | -0.306
G1A U2C G6A C27U C46U A70G C71U | -0.0986
G1A C27U A43C A70U C71U | -0.269
G1A U2G G6U A69G A70U C71U | -0.255
G1A U2C G6U C27U C66A A69G A70G C71U | -0.137
G1A U2C A43C C46U A70G C71U | -0.00628
U2G G6A A43C C46U C66U A69G A70G C71U | -0.229
U2G G6U C27U A43C C46U A69G A70U C71U | -0.418
U2C C46U C66A A70U C71U | -0.0668
U2G C66A A69G A70G C71U | -0.152
U2C G6U C27U A43C C46U C66U A69G C71U | -0.465
U2G G6A C46U C66U A69G C71U | -0.155
A43C C46U C66U A69G A70U | -0.121
U2G C27U A43C C46U C66A A70U | -0.0794
U2C C66U A70U C71U | -0.152
U2G C27U A43C C66A A69G A70U | -0.291
G6A A43C C66U A70G C71U | -0.26
U2G G6A C27U A43C C46U A69G A70U | -0.159
G1A U2C G6A C27U A43C C46U C66U C71U | -0.128
U2G G6U A43C C46U C66A | -0.205
G1A U2G G6U C66A A70G C71U | -0.525

Variant | yeast fitness (ln)
U2C G6U A43C A69G C71U | -0.255
G6A A43C A70G | -0.223
U2C C27U A43C C46U C66U A69G A70G C71U | -0.216
G1A U2C C46U C66U A69G A70U | -0.152
G6U A69G | -0.234
U2G G6A A70G C71U | -0.142
U2G C46U A70U C71U | -0.0115
G1A U2C G6A C46U C66A A70G C71U | -0.105
U2G G6A C27U C66A A70G | -0.15
G1A U2C G6U A43C C66U A70U | -0.295
G1A U2C C27U C66U A70U | -0.108
G1A U2C C46U C66A A70U C71U | -0.0833
G1A U2G G6A C27U A43C A70U C71U | -0.365
U2G G6A C27U A43C C46U C66A C71U | -0.283
U2G G6A C27U A43C C46U C66U A70U | -0.0122
G6U C27U A43C A69G A70U | -0.391
G1A G6A C27U C46U A70G C71U | -0.366
U2G C27U A43C C66U A70G | -0.257
G6U C66A A69G | 0.00209
U2G G6U C66A A69G A70U | -0.000141
G1A U2G G6U C27U A70G | -0.274
G1A G6U C27U A70G C71U | -0.352
G1A U2G C27U A43C C46U | -0.038
G1A U2G G6A C27U C66U A70U | -0.234

Variant | yeast fitness (ln)
G1A U2G C27U C66U A69G A70U | -0.35
G6A C27U C46U C66U A70U C71U | -0.237
G1A G6U A43C C46U A70U | -0.219
U2C G6U A43C C46U C66U A70G C71U | -0.352
U2G G6A C27U A43C C46U C66U A69G C71U | -0.377
G6U A43C A69G A70U C71U | -0.447
U2G G6U C46U C66U A70U | -0.0168
A43C C66A A69G C71U | -0.226
U2G G6A C27U A43C C66U A70U | -0.0534
U2C G6A C46U C66U A69G C71U | -0.183
A43C C66A A70G C71U | -0.105
G1A U2G G6A C46U A70U | -0.143
C46U C66A A69G A70U | -0.0373
U2G G6A A43C A70G | -0.0939
U2C G6A C27U C66U C71U | -0.161
G1A U2G C27U C66U A69G A70G | -0.26
U2G G6U C27U C46U A69G A70G | -0.191
G1A U2C G6U C27U C46U A70U | -0.157
U2C G6A A70U | -0.0455
G6A C27U A70G C71U | -0.291
G1A G6A A43C A70U | -0.221
U2C | 0.0175
U2C C27U C46U A69G A70G | -0.0283
G1A U2C G6U C27U A70U C71U | -0.287

Variant | yeast fitness (ln)
G1A C27U A43C C46U C66U A69G A70U | -0.4
U2C G6A C27U A70G C71U | -0.282
U2G A43C A69G C71U | -0.163
G1A U2G A43C C66U A69G C71U | -0.497
G6U C27U A43C A70G C71U | -0.348
U2C C27U A43C C46U A69G C71U | -0.118
G1A U2G C27U A69G A70G | -0.242
G1A U2G G6A C27U A70U | -0.24
G6A C27U A43C C46U C66U C71U | -0.464
G1A A43C C46U C66A A69G A70U | -0.113
G1A G6A C27U A43C C66U A70U C71U | -0.381
C27U A43C C46U C66A A69G A70G | -0.0756
G6A C46U A70G C71U | -0.145
G1A A43C C46U A69G A70G C71U | -0.13
G1A G6U C27U A43C C66A A70G C71U | -0.411
G1A A43C A70U C71U | -0.32
G1A G6U C46U C66U A69G A70G | -0.205
G6A A70U | -0.0535
G1A U2G C27U C46U C66A A70U | -0.138
G1A U2G C66U A69G A70U C71U | -0.435
G1A G6U C27U A43C C46U A70G | -0.385
G6A C66A | -0.163
U2C C66U A70U | -0.0706
A43C C46U C66U | -0.0822

Variant | yeast fitness (ln)
U2C A43C A69G A70G | -0.0256
G6A C27U A43C A70U C71U | -0.322
G1A U2G G6U C27U C66A A70U C71U | -0.168
U2C C27U A43C A69G C71U | -0.144
G1A U2G G6A C27U A43C C71U | -0.357
C46U C66U A70G | -0.0429
U2G G6A C27U A43C A69G A70G | -0.168
G1A G6U C27U A69G A70U | -0.29
U2C C46U C66U A69G C71U | -0.145
U2G G6U C27U A43C C46U C66A A70U | -0.017
G1A U2G G6A C27U C46U C66U A70G C71U | -0.243
G1A U2C C27U A43C C66U A70G C71U | -0.197
G1A G6U C27U A69G A70G C71U | -0.376
G1A U2G C27U A43C C66U A70U C71U | -0.382
U2G C27U C46U A69G A70G C71U | -0.169
G1A U2G G6A A43C C46U | -0.111
G1A G6A C66U A70G | -0.184
G6U C27U A43C C46U | -0.155
G6U C27U A43C C66A A69G | -0.264
G1A G6U A43C C66A A69G A70U C71U | -0.344
G1A U2G G6U C27U C66U | -0.38
G6U C46U C66U A69G A70G C71U | -0.205
G1A C27U A43C A69G A70U | -0.389
G1A U2G G6U A43C C46U C66U A70G C71U | -0.418

Variant | yeast fitness (ln)
G1A U2G G6A C27U C46U C66U A70U C71U | -0.0596
G1A U2G C46U A70G C71U | -0.166
G1A G6U | -0.0886
G1A C46U A69G A70U | -0.0206
A43C C46U A70G C71U | -0.168
G1A U2G C27U C66U A69G A70U C71U | -0.511
U2C G6A C27U C46U C66U A70U C71U | -0.174
U2C G6A C66U A69G C71U | -0.225
G1A U2G G6A C46U A69G A70U C71U | -0.259
G1A U2C C27U A43C C66U A70U C71U | -0.244
U2C G6U C27U A43C A70U | -0.2
C27U A43C C46U C66A A69G A70G C71U | -0.122
G1A U2C A43C C66A A70U C71U | -0.285
G6A C27U A43C A69G A70U C71U | -0.238
G6U C46U A69G A70U | -0.204
G1A U2G G6U C46U C66U C71U | -0.257
G6U C27U A43C A69G A70G C71U | -0.49
U2C G6A A43C C46U C66A | -0.2
U2G G6U C27U A43C A69G A70U | -0.315
G1A U2C G6A A43C C46U C66U A69G A70G C71U | -0.0138
C27U A43C C66U C71U | -0.269
U2G G6A C27U C66U C71U | -0.238
U2C G6U C27U A43C C66A A70G C71U | -0.0868
